According to ChEMBL document CHEMBL4184148 (Bioorg Med Chem Lett, 2017):

How the values were obtained:
[1] = tested on: Phosphatidylinositol 4,5-bisphosphate 3-kinase catalytic subunit alpha isoform (Homo sapiens), P42336 [E542K]; experiment: Binding affinity to human partial length PIK3CA E542K mutant (R108 to N1068 residues) expressed in HEK293 cells at 1 uM by Kinomescan method relative to control; assay type: cell-based
[2] = target: Citron Rho-interacting kinase (Homo sapiens) (UniProt O14578); experiment: Binding affinity to wild-type human partial length CIT (M68 to E432 residues) expressed in Escherichia coli BL21 at 1 uM by Kinomescan method relative to control
[3] = target: Serine/threonine-protein kinase WNK2 (Homo sapiens) (UniProt Q9Y3S1); experiment: Binding affinity to wild-type human partial length WNK2 (V47 to D482 residues) expressed in HEK293 cells at 1 uM by Kinomescan method relative to control; assay type: cell-based
[4] = target: Cyclin-dependent kinase 2 homolog (Plasmodium falciparum (isolate 3D7)) (UniProt P61075); experiment: Binding affinity to wild-type Plasmodium falciparum full length PK5 (M1 to N288 residues) expressed in HEK293 cells at 1 uM by Kinomescan method relative to control; assay type: cell-based
[5] = target: Serine/threonine-protein kinase 26 (Homo sapiens) (UniProt Q9P289); experiment: Binding affinity to wild-type human full length MST4 (M1 to P416 residues) expressed in HEK293 cells at 1 uM by Kinomescan method relative to control; assay type: cell-based
Method in brief: (§1)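 Run as one kinome-wide competition binding panel with each compound at a single fixed concentration. Results were plotted as a kinome-wide selectivity map.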

[6] = target: Insulin receptor-related protein (Homo sapiens) (UniProt P14616); experiment: Binding affinity to wild-type human partial length INSRR (R950 to E1278 residues) expressed in Escherichia coli BL21 at 1 uM by Kinomescan method relative to control
[7] = tested on: HeLa; experiment: Cytotoxicity against human HeLa cells assessed as reduction in cell viability after 72 hrs by CellTiter-Glo assay; assay type: functional, cell-based
Method in brief: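 Cells were treated across a dose-response range for 72 h, and viability was read by CellTiter-Glo luminescence. Measurements were made in triplicate and reported with standard error.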

[8] = target: Receptor-interacting serine/threonine-protein kinase 1 (Homo sapiens) (UniProt Q13546); experiment: Binding affinity to wild-type human partial length RIPK1 (M1 to K305 residues) expressed in Escherichia coli BL21 at 1 uM by Kinomescan method relative to control
[9] = target: Ribosomal protein S6 kinase alpha-3 (Homo sapiens) (UniProt P51812); experiment: Binding affinity to wild-type human partial length N-terminal RSK3 kinase domain 1 (M1 to Q385 residues) expressed in Escherichia coli BL21 at 1 uM by Kinomescan method relative to control
[10] = target: Serine/threonine-protein kinase SIK2 (Homo sapiens) (UniProt Q9H0K1); experiment: Binding affinity to wild-type human full length SIK2 (M1 to N926 residues) expressed in Escherichia coli BL21 at 1 uM by Kinomescan method relative to control
Method in brief: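 Kinome-wide competition binding panel run by an outside provider, with each compound tested at a single concentration. Activity is read against the kinase panel.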

[11] = target: Receptor-type tyrosine-protein kinase FLT3 (Homo sapiens) (UniProt P36888); experiment: Binding affinity to wild-type human partial length autoinhibited FLT3 (H564 to Y969 residues) expressed in HEK293 cells at 1 uM by Kinomescan method relative to control; assay type: cell-based; set-up: scale not given: the % may be the effect or the level left
[12] = target: Activin receptor type-2B (Homo sapiens) (UniProt Q13705); experiment: Binding affinity to wild-type human ACVR2B (H169 to D504 residues) expressed in Escherichia coli BL21 at 1 uM by Kinomescan method relative to control
[13] = target: Uncharacterized serine/threonine-protein kinase SBK3 (Homo sapiens) (UniProt P0C264); experiment: Binding affinity to wild-type human partial length SgK110 (L22 to R329 residues) expressed in Escherichia coli BL21 at 1 uM by Kinomescan method relative to control
[14] = target: Tyrosine-protein kinase Fes/Fps (Homo sapiens) (UniProt P07332); experiment: Binding affinity to wild-type human partial length FES (I527 to R822 residues) expressed in Escherichia coli BL21 at 1 uM by Kinomescan method relative to control
[15] = tested on: Receptor-type tyrosine-protein kinase FLT3 (Homo sapiens), P36888 [D835H]; experiment: Binding affinity to human partial length FLT3 D835H mutant (V592 to Y969 residues) expressed in Escherichia coli BL21 at 1 uM by Kinomescan method relative to control
[16] = target: cAMP-dependent protein kinase catalytic subunit alpha (Homo sapiens) (UniProt P17612); experiment: Binding affinity to wild-type human partial length PKAC-alpha (G10 to F351 residues) expressed in Escherichia coli BL21 at 1 uM by Kinomescan method relative to control
[17] = target: SRSF protein kinase 3 (Homo sapiens) (UniProt Q9UPE1); experiment: Binding affinity to wild-type human partial length SRPK3 (P41 to P567 residues) expressed in Escherichia coli BL21 at 1 uM by Kinomescan method relative to control
[18] = target: Casein kinase I isoform delta (Homo sapiens) (UniProt P48730); experiment: Binding affinity to wild-type human full length CSNK1D (M1 to K409 residues) expressed in Escherichia coli BL21 at 1 uM by Kinomescan method relative to control; method in brief: as §1
[19] = tested on: Hepatocyte growth factor receptor (Homo sapiens), P08581 [Y1235D]; experiment: Binding affinity to human partial length MET Y1235D mutant (D1010 to S1367 residues) expressed in Escherichia coli BL21 at 1 uM by Kinomescan method relative to control
[20] = target: Tyrosine-protein kinase Fer (Homo sapiens) (UniProt P16591); experiment: Binding affinity to wild-type human partial length FER (S542 to T822 residues) expressed in Escherichia coli BL21 at 1 uM by Kinomescan method relative to control
[21] = target: Receptor tyrosine-protein kinase erbB-3 (Homo sapiens) (UniProt P21860); experiment: Binding affinity to wild-type human partial length ERBB3 (G684 to A987 residues) expressed in HEK293 cells at 1 uM by Kinomescan method relative to control; assay type: cell-based
[22] = target: Dual serine/threonine and tyrosine protein kinase (Homo sapiens) (UniProt Q6XUX3); experiment: Binding affinity to wild-type human full length RIPK5 (M1 to T929 residues) expressed in HEK293 cells at 1 uM by Kinomescan method relative to control; assay type: cell-based
[23] = target: Serine/threonine-protein kinase LATS2 (Homo sapiens) (UniProt Q9NRM7); experiment: Binding affinity to wild-type human partial length LATS2 (Q641 to V1088 residues) expressed in HEK293 cells at 1 uM by Kinomescan method relative to control; assay type: cell-based
[24] = tested on: Mast/stem cell growth factor receptor Kit (Homo sapiens), P10721 [V559D,V654A]; experiment: Binding affinity to human partial length KIT V559D/V654A double mutant (Y545 to D952 residues) expressed in Escherichia coli BL21 at 1 uM by Kinomescan method relative to control
[25] = target: Serine/threonine-protein kinase 38-like (Homo sapiens) (UniProt Q9Y2H1); experiment: Binding affinity to wild-type human partial length NDR2 (N34 to E447 residues) expressed in Escherichia coli BL21 at 1 uM by Kinomescan method relative to control

Receptor-interacting serine/threonine-protein kinase 1 (Homo sapiens), sequence (Q13546 whole entry, the tested form may be a part): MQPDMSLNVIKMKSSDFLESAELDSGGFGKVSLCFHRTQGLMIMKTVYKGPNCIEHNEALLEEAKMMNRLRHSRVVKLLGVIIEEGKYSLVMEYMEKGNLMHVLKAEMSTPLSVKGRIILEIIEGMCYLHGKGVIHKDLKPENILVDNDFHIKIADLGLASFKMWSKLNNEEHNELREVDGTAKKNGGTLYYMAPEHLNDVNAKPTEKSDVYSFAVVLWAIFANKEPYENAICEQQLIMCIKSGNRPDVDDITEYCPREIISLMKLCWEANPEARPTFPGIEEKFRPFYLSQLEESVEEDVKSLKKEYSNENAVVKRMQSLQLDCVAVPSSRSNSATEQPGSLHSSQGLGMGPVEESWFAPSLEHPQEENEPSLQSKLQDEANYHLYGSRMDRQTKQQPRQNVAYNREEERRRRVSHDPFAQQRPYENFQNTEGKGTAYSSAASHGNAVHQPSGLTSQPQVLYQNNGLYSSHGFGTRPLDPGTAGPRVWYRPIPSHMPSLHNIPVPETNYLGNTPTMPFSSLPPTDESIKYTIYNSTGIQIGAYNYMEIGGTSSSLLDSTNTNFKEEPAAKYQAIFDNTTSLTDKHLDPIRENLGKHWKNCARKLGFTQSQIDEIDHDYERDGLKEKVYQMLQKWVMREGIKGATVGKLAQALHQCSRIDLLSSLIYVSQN
Serine/threonine-protein kinase LATS2 (Homo sapiens), sequence (Q9NRM7 whole entry, the tested form may be a part): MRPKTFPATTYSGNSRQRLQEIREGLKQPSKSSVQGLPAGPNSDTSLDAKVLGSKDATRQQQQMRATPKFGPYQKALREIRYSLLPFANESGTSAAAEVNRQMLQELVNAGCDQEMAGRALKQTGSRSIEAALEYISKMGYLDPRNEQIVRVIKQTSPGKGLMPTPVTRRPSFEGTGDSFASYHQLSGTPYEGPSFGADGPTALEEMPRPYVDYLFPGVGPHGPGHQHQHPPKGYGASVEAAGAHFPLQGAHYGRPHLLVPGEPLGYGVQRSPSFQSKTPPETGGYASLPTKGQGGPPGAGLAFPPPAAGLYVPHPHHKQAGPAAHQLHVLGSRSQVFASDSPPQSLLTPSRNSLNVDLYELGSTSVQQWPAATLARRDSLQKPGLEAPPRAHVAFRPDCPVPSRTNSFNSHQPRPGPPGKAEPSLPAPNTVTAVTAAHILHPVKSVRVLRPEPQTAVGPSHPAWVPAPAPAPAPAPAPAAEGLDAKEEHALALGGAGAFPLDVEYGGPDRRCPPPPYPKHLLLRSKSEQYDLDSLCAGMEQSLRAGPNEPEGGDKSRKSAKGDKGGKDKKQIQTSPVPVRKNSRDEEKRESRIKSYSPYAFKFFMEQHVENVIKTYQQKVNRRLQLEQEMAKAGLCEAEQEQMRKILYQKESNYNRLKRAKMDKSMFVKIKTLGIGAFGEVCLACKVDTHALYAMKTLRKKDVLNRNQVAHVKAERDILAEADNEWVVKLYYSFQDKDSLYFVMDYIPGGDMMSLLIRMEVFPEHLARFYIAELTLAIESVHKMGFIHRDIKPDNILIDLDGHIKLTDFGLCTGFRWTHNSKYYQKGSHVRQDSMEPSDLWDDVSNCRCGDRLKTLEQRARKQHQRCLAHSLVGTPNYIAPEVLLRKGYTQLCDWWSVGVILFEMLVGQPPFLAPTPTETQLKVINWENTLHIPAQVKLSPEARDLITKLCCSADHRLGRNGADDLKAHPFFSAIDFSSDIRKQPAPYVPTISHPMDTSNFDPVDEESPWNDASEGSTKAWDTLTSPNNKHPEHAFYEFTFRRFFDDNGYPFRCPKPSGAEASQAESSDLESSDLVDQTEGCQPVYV
Uncharacterized serine/threonine-protein kinase SBK3 (Homo sapiens), sequence (P0C264 whole entry, the tested form may be a part): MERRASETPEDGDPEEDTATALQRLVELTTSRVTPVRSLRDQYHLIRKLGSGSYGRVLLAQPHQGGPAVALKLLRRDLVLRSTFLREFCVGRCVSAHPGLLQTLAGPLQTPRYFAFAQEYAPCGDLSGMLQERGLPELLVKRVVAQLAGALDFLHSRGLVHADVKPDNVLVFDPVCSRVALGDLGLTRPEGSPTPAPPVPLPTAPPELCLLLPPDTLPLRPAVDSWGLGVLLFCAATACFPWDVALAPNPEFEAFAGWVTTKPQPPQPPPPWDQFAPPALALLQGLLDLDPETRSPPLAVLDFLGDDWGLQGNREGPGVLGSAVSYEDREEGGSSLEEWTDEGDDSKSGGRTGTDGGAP
Tyrosine-protein kinase Fer (Homo sapiens), sequence (P16591 whole entry, looked up, the tested form may be a part): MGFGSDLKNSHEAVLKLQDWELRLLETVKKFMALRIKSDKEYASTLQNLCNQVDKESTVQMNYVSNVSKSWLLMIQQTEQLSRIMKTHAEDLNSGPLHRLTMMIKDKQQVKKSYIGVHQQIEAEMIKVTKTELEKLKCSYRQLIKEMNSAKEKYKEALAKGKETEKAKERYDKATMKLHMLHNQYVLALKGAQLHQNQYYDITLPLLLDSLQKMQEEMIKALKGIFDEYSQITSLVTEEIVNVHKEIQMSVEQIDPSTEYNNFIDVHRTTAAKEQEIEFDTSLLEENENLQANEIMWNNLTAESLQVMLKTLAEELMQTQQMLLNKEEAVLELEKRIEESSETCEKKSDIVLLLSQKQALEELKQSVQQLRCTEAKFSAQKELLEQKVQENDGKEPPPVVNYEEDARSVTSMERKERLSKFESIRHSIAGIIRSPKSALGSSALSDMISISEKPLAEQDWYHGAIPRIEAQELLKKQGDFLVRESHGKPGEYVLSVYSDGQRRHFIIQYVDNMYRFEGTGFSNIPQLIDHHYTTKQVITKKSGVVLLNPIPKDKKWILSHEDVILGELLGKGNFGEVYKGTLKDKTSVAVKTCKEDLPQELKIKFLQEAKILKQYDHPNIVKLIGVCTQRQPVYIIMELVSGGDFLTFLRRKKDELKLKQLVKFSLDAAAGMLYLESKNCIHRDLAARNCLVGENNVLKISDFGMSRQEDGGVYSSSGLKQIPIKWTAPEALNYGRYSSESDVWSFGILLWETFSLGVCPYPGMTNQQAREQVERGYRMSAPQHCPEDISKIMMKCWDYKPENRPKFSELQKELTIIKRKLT
Insulin receptor-related protein (Homo sapiens), sequence (P14616 27-742 limits assumed): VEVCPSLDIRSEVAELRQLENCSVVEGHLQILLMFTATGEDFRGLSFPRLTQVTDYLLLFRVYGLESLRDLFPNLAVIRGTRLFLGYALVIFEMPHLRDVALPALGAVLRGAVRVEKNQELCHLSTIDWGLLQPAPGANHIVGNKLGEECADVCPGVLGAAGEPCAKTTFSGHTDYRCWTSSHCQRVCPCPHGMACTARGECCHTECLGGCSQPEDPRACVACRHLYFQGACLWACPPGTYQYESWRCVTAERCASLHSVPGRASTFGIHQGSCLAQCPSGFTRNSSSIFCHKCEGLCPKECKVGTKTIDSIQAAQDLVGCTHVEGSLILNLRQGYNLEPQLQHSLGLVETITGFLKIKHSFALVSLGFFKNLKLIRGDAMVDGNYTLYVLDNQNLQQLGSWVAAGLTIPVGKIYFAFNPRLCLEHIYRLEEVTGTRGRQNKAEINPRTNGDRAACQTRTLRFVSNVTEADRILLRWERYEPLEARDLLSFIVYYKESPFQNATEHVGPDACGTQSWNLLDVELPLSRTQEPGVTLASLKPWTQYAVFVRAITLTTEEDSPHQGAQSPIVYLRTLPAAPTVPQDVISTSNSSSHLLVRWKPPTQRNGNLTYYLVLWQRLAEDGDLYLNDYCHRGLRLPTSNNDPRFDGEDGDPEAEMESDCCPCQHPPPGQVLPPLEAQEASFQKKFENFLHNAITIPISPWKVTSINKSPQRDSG
Insulin receptor-related protein (Homo sapiens), sequence (P14616 747-1297 limits assumed): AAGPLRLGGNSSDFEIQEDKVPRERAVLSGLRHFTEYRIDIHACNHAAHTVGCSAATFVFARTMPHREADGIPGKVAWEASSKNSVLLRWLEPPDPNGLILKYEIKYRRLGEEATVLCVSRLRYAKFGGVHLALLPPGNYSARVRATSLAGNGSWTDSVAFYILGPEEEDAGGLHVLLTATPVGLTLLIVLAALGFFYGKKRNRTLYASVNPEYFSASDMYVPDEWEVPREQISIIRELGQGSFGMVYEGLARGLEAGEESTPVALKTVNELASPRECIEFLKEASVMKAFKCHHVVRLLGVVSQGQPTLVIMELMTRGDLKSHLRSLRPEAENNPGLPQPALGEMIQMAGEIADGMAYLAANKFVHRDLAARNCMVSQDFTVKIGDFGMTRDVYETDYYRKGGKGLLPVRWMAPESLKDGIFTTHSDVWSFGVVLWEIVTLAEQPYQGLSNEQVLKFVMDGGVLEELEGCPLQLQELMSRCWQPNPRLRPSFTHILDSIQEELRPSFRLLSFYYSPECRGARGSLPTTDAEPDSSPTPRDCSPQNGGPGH
Activin receptor type-2B (Homo sapiens), sequence (Q13705 whole entry, the tested form may be a part): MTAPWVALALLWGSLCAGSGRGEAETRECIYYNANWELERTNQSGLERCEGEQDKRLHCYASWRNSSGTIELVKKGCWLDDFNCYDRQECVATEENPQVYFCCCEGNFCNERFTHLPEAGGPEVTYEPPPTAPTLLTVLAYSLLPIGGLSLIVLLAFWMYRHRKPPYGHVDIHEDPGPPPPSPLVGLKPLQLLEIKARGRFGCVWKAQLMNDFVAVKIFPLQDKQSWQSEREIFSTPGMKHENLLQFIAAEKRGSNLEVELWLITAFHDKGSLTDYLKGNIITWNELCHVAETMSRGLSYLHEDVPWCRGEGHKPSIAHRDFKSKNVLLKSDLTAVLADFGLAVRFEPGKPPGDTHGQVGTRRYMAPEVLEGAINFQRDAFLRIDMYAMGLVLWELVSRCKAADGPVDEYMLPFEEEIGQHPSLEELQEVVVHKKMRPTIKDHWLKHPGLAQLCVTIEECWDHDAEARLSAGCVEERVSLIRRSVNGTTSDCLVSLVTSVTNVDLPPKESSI
Cyclin-dependent kinase 2 homolog (Plasmodium falciparum (isolate 3D7)), sequence (P61075 whole entry, the tested form may be a part): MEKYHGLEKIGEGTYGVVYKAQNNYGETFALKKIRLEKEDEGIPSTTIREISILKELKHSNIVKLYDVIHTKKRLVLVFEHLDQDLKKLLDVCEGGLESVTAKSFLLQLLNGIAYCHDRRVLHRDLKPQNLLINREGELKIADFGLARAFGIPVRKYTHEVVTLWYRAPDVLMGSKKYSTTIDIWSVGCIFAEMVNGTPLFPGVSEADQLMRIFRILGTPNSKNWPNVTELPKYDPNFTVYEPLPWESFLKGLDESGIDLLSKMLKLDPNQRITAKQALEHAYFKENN

| Compound | Activity [1] [%] | Activity [2] [%] | Activity [3] [%] | Activity [4] [%] | Activity [5] [%] | Activity [6] [%] | IC50 [7] [nM] | Activity [8] [%] | Activity [9] [%] | Activity [10] [%] | Activity [11] [%] | Activity [12] [%] | Activity [13] [%] | Activity [14] [%] | Activity [15] [%] | Activity [16] [%] | Activity [17] [%] | Activity [18] [%] | Activity [19] [%] | Activity [20] [%] | also measured |
| --- | --- | --- | --- | --- | --- | --- | --- | --- | --- | --- | --- | --- | --- | --- | --- | --- | --- | --- | --- | --- | --- |
| CCC(=O)Nc1ccc(C(=O)Nc2ccc(Nc3ncc4c(n3)N(C)c3ccc(C)cc3C(=O)N4C)cc2)cc1 | 76 | 97 | 94 | 94 | 98 | 100 | < 1 | 86 | 85 | 78 | 85 | 100 | 70 | 99 | 87 | 87 | 100 | 95 | 91 | 85 | Activity [21]: 85%; Activity [22]: 68%; Activity [23]: 92%; Activity [24]: 97%; Activity [25]: 79% |
| C=CC(=O)Nc1ccc(C(=O)Nc2ccc(Nc3ncc4c(n3)N(C)c3ccc(C)cc3C(=O)N4C)cc2)cc1 | 62 | 93 | 86 | 96 | 100 | 100 | < 1 | 100 | 89 | 89 | 84 | 100 | 93 | 90 | 92 | 100 | 100 | 86 | 87 | 78 | Activity [21]: 81%; Activity [22]: 96%; Activity [23]: 100%; Activity [24]: 91%; Activity [25]: 97% |
